Assay results gathered from unrelated publications.
Compare with care: the assays were run in different laboratories.
ADRA1A: Alpha-1A adrenergic receptor (ADRA1A, Homo sapiens, UniProt P35348)
MAL12: Alpha-glucosidase MAL12 (MAL12, Saccharomyces cerevisiae S288c, UniProt P53341)

| SMILES | target | assay | setting | inhibition [%] |
| --- | --- | --- | --- | --- |
| COc1cc2c3c(c1OC)-c1c(OC)ccc(N4CCOCC4)c1CC3N(C)CC2 (stereo not shown) | ADRA1A | ligand displacement, radioligand | 10 µM | 65 |
| O=c1c(O)c(-c2ccc(O)c(O)c2)oc2cc(O)cc(O)c12 | MAL12 | enzyme activity, inhibitor, absorbance | 50 µM | 98.7 |
| COc1cc(O)c2c(c1)oc(=O)c1c3cc(O)c(O)cc3oc21 | MAL12 | enzyme activity, inhibitor, absorbance | 128 µM | ~90 |
| C#Cc1cc(-c2cc(Nc3nc(N[C@@H](C)c4ccc(F)cn4)ncc3Cl)n[nH]2)ccc1C=O | Tyrosine-protein kinase Lyn (LYN, Homo sapiens, UniProt P07948) | enzyme activity, inhibitor | 0.2 µM | 89.2 |
| COc1cc2c3c(c1OC)-c1c(OC)ccc(Br)c1CC3N(C)CC2 (stereo not shown) | ADRA1A | ligand displacement, radioligand | 10 µM | 95 |
| O=c1c(O)c(-c2ccc(O)c(O)c2)oc2c(Br)c(O)c(Br)c(O)c12 | MAL12 | enzyme activity, inhibitor, absorbance | 50 µM | 95.8 |
| NC/C(=C\F)COc1cccc(Cn2c(=S)[nH]c(=O)c3[nH]cnc32)c1 | Histamine H2 receptor (HRH2, Homo sapiens, UniProt P25021) | ligand displacement, radioligand | 10 µM | < 50 |
| C[C@H]1O[C@H](O[C@H]2[C@H](O)[C@@H](O)[C@@H](O[C@H]3[C@H](O)[C@@H](O)C(O)O[C@@H]3CO)O[C@@H]2CO)[C@H](O)[C@@H](O)[C@@H]1N[C@H]1C=C(CO)[C@@H](O)[C@H](O)[C@H]1O (stereo partly shown) | MAL12 | enzyme activity, inhibitor, absorbance | 50 µM | 37.9 |
| CCCCCCCCCCCC(=O)OCC(C)(C)CC1=C(O)C(=O)c2ccccc2C1=O | MAL12 | enzyme activity, inhibitor | 50 µM | > 70 |
| CC[N+]1(C)CCc2cc(OC)c(OC)c3c2C1Cc1cccc(OC)c1-3 (stereo not shown) | ADRA1A | ligand displacement, radioligand | 10 µM | 13 |
| O=c1cc(-c2ccc(O)cc2)oc2cc(O)cc(O)c12 | MAL12 | enzyme activity, inhibitor, absorbance | 50 µM | 78.6 |
| COc1cc2c3c(c1OC)-c1c(OC)ccc(Cl)c1CC3N(C)CC2 (racemic) | ADRA1A | ligand displacement, radioligand | 10 µM | 99 |
| CCCCCCCCCCCCCCCCCC(=O)OCC(C)(C)CC1=C(O)C(=O)c2ccccc2C1=O | MAL12 | enzyme activity, inhibitor | 50 µM | > 70 |
